Source: PubChem (several laboratories)
ROMK primary: modulates human ROMK potassium channel activity; AID 1918; B-score at 10 µM; P48048; Tet-inducible ROMK, thallium flux fluorescence; actives lie on both sides; 130,000 tested, 2% active;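 active means signal ratio slope over the read window, or its plate-corrected B-score, at least 3 SD from the plate mean, either direction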;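 further: B-score of the F/F0 ratio slope over 7 to 12 s after thallium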
Dynein cargo inh: blocks dynein driven cargo transport along microtubules; z-score, hits read low; 3617.4 mouse cells, GR-EGFP nuclear translocation imaging; test concentration mostly 20 µM; stimulated with dexamethasone, 1 µM; stronger effect = lower value; 220,000 tested, 0.47% active;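 active means plate z-score of nuclear minus cytoplasmic receptor signal below a set negative limit, without overly bright fluorescence or cell loss, cut at about -3.5 in these data, passing the limit was not always enough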;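 further: z-score of nuclear minus cytoplasmic ring GR-EGFP intensity difference per well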
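medium = tetracycline-free induction medium containing charcoal-stripped FBS | also added = 1.0 µM final dexamethasone stimulus | schedule = 48 h induction, 1 h compound, 30 min dex at 37 °C | technique = fixed, Hoechst-stained cells imaged at 10x for EGFP | measure = GR-EGFP nuclear translocation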
Autophagy HCS: modulators of autophagy. MEF GFP-LC3 puncta imaging; test concentration mostly 10 µM. calls only at 10 µM (by protocol). 190,000 tested, 0.98% active. AID 463193;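 active means percentage of spot-positive cells more than 3 SD above its plate mean, without a fluorescence outlier flag or 80% toxicity; inconclusive means no clear call, values can overlap the other calls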;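 further: spot-positive cell cutoff set from DMSO-treated cells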
DTT redox prof: compounds producing H2O2 with reducing agent – biochemical, NIH compound library profiling, artefact control for MLSCN library redox annotation, primary screen; 200,000 tested, 0.03% active; DTT-dependent redox cycling H2O2, phenol red/HRP absorbance; 100% = 100 µM peroxide control, 0% = buffer; activation, % at 10 µM;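 active means activation of at least 50% relative to the plate's high and low controls in the primary single-dose screen; inactive means activation below 50%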;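 further: compound incubated with DTT at 0.8 mM final as the reducing agent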
Cl transport mod: KCC2 (human) Cl- transport modulation. KCC2 cells, thallium flux FluoZin-2 fluorescence. AID 1456. Q9H2X9. B-score of Tl+ flux slope (higher = more flux/activation; lower = inhibition) at 10 µM. 190,000 tested, 2.2% active;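 active means thallium flux slope and its plate-corrected score both differing from the plate sample mean at a set confidence after two filtering rounds, in either direction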;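 further: slope of fluorescence scaled to starting intensity during 10 to 20 s after thallium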
Target sequence (Q9H2X9 whole entry, looked up): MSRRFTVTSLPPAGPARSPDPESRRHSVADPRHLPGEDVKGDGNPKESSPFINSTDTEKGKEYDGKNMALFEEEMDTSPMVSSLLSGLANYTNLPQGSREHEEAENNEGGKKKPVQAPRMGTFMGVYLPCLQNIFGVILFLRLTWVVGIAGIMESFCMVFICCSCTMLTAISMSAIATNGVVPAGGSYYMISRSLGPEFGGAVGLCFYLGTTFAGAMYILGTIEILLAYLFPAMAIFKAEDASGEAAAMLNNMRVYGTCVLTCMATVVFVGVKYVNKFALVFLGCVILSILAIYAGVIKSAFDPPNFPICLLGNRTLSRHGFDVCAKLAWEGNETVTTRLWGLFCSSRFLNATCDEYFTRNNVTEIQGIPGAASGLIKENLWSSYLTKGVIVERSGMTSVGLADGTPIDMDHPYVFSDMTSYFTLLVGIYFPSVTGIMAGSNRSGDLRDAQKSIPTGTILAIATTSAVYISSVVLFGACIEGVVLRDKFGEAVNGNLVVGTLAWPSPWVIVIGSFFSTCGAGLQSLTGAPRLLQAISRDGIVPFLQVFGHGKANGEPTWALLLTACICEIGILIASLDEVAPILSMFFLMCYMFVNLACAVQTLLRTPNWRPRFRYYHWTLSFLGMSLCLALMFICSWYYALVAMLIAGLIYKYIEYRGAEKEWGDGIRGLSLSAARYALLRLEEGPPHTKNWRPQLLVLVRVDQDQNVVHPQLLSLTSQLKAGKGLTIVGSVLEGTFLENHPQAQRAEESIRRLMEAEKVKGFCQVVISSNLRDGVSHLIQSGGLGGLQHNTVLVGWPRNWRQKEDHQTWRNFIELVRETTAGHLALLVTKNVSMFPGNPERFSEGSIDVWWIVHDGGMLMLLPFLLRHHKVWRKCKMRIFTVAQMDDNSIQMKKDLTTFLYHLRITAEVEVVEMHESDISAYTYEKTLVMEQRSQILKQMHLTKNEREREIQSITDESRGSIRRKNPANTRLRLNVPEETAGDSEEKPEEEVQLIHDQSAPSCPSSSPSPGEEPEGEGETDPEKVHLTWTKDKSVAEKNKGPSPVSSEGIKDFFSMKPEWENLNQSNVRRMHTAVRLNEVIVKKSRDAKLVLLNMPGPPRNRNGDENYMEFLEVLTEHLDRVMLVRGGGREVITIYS
KCC2 secondary: confirmation of human KCC2 transport modulators. shares compounds with Cl transport mod. HEK293-KCC2, thallium flux, FluoZin2 fluorescence; stronger effect = higher value. 3,700 tested, 15% active. normalised thallium flux (F/F0 slope) at 10 µM. AID 1713;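 active means thallium flux slope above the same plate's solvent-only control mean plus 3 SD; inconclusive means the two replicate wells disagree; inactive means no significant difference from solvent-only control wells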
KCC2 bumet counter: thallium flux persisting under bumetanide in KCC2 cells, counter-screen secondary assay; shares compounds with Cl transport mod; HEK293-KCC2 + bumetanide/ouabain, thallium flux FluoZin2; stronger effect = higher value; normalized thallium flux at 10 µM; 3,700 tested, 49% active; AID 1714;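 active means thallium entry rate above the same plate's blocked-transporter control wells by more than 3 SD; inconclusive means the two repeat wells disagree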;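 further: raw slope of fluorescence over initial fluorescence between 10 and 20 s after thallium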
KCC2 secondary2: KCC2 (human) modulation, second secondary assay; AID 1715; 3,700 tested, 23% active; HEK293-KCC2, thallium flux FluoZin2 fluorescence; actives lie on both sides; F/F0 rise rate, 10–20 s post-thallium; shares compounds with Cl transport mod; normalized thallium flux at 10 µM;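 active means thallium flux slope more than 3 SD above or below the plate's solvent-only control mean, mostly below; inconclusive means the two repeat wells disagreed; inactive means no significant shift from solvent-only controls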;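 further: raw slope with 0.1% DMSO as baseline and bumetanide as block control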
HEK293 Tl flux: counter-screen for KCC2 modulators: effect in parental HEK293 cells; shares compounds with Cl transport mod; thallium flux FluoZin2, ouabain; baseline-ratio fluorescence slope, 10–20 s after thallium; thallium flux rate (normalised fluorescence) at 10 µM; 3,700 tested, 46% active;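 active means thallium flux rate significantly above the same plate's solvent-only control wells, beyond their mean plus 3 SD; inconclusive means the two replicate wells gave conflicting results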
KCC2 retest ouab: confirmation of human KCC2 modulators with ouabain; shares compounds with Cl transport mod; HEK293-KCC2, thallium flux FluoZin2 fluorescence; bidirectional: low = inhibitor, high = activator; raw Tl+ flux slope (below DMSO = inhibition, above = activation) at 10 µM; 3,700 tested, 48% active;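 active means thallium flux slope beyond 3 SD from same-plate DMSO control mean in most replicates, usually higher, sometimes lower; inconclusive means repeat tests gave conflicting results; inactive means no significant difference from controls in most replicates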;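 further: slope of initial-normalized fluorescence between seconds 10 and 20 after thallium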
HEK counter2: parental HEK flux effect, counter-screen 2; shares compounds with Cl transport mod; HEK293 parental, thallium flux FluoZin-2 fluorescence slope; thallium flux slope at 10 µM; 3,700 tested, 33% active; AID 1718;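 active means thallium flux slope above the same plate's solvent-control mean plus 3 SD in both duplicate wells; inconclusive means duplicate wells that disagreed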;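 further: run without ouabain in cells lacking the KCC2 cotransporter; slope of fluorescence scaled to its starting value between 10 and 20 s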
* = called active by the depositor; i = inactive; ? = inconclusive; . = no result given. A selection: hits, their analogues and other compounds. The true share with any hit is near 4.1%.

SMILES | ROMK primary | Dynein cargo inh | Autophagy HCS | DTT redox prof | Cl transport mod | KCC2 secondary | KCC2 bumet counter | KCC2 secondary2 | HEK293 Tl flux | KCC2 retest ouab | HEK counter2
COc1ccc(C(=O)NC(=S)NCc2ccccc2)cc1 | 1.2 | -0.38 | i | 3 | -3* | 0.0071 | 0.0077* | 0.029 | 0.0085 | 0.019 | 0.011
COC(=O)c1cccc(NC(=O)NC(=O)c2ccccc2Cl)c1 | . | 0.77 | . | . | 0.21 | . | . | . | . | . | .
FC(F)(F)c1cc(-c2ccco2)nc(NCc2cccnc2)n1 | 0.031 | 0.15 | i | -1 | . | 0.0075 | 0.0045 | 0.03 | 0.0065 | 0.018 | 0.0097
CCSc1nnc(NC(=O)CSc2nccn2-c2cccc(C)c2C)s1 | -2 | -0.12 | i | 2 | 3.1* | 0.0061 | 0.016* | 0.034 | 0.015* | 0.022 | 0.018*
Cc1ccc(C2(c3noc(CN(C)Cc4cnn(C)c4)n3)CCCC2)cc1 | 0.86 | -0.49 | i | -1 | 0.28 | . | . | . | . | . | .
COCCCNC(=O)C1CCCN(S(C)(=O)=O)C1 (stereo unspecified) | 0.64 | -0.25 | i | 0 | 1 | . | . | . | . | . | .
O=c1[nH]c(-c2ccccn2)nc2sc(-c3ccccc3)cc12 | -0.03 | 0.64 | i | -1 | 4.4* | 0.0097 | 0.018* | 0.032 | 0.033* | ? | 0.015*
O=c1cc(N2CCCC2)c2ccccc2o1 | -0.42 | -0.35 | i | -1 | 0.2 | . | . | . | . | . | .
Clc1ccc(-c2csc(NNC3=NCCCCC3)n2)cc1 | . | -2.6 | i | -4 | -4.4* | ? | 0.0064 | 0.03 | 0.0073 | 0.019* | 0.0095
Cc1ccccc1NC(=S)N=Nc1c(O)n(C)c2ccc(S(=O)(=O)N3CCOCC3)cc12 | 0.022 | -0.17 | i | 0 | 15* | 0.011 | 0.07* | 0.035 | 0.023* | ? | ?
O=c1c2ccccc2[nH]c(=S)n1CCc1ccccc1 | 1.2 | 0.44 | i | 0 | 29* | 0.027* | 0.072* | 0.038 | 0.11* | 0.061* | 0.055*
CCCNC(=S)Nc1ccc(F)cc1F | . | 0.58 | . | . | 0.13 | . | . | . | . | . | .
N#Cc1cccc(Oc2ccc(-c3cnc4ccccc4n3)cc2)c1C#N | . | -0.4 | i | 0 | 0.021 | . | . | . | . | . | .
O=C(Nc1ccc2[nH]c(=S)sc2c1)Nc1ccccc1F | . | -1.2 | . | . | 23* | 0.0062 | 0.034* | ? | 0.019* | 0.033* | 0.021*
Cn1c(=O)[nH]c(=O)c2c1nc(N1CCOCC1)n2CCc1ccccc1 | -0.041 | -0.1 | i | 1 | . | . | . | . | . | . | .
CCn1c(SCC(=O)N2CCc3ccccc3C2)nc2sc(C)c(C)c2c1=O | . | -0.34 | i | 0 | -2.2 | . | . | . | . | . | .
COc1ccc(N(C)S(=O)(=O)c2ccc(Cl)c(C(=O)NCCc3ccc(Cl)cc3)c2)cc1 | -1 | 0.17 | i | -1 | -6.1* | 0.013 | 0.0031 | 0.018* | 0.0054* | 0.0095* | 0.0086
N#Cc1c(NC(=O)CSc2nc(N)cc(=O)[nH]2)sc2c1CCCCCC2 | . | -0.2 | i | 2 | . | 0.0062 | 0.0049 | 0.027* | 0.0075 | ? | 0.0098
CCCc1nnc(SCC(=O)N2CCOCC2)n1CCCOC | . | -0.45 | i | 2 | 8* | 0.0065 | 0.005 | 0.03 | 0.0076 | 0.018 | 0.01
O=C(Nc1cccnc1Oc1ccc(Cl)cc1)c1cccc2ccccc12 | . | -0.78 | . | . | -0.075 | . | . | . | . | . | .
CSc1nc2[nH]c3c(c2c2ncnn12)CCCC3 | 0.036 | -0.11 | i | 0 | -0.014 | 0.0088 | 0.0061 | 0.032 | 0.0075 | 0.019 | 0.011
CCS(=O)(=O)CCSc1nc2ccccc2o1 | . | -0.25 | i | 0 | -0.95 | . | . | . | . | . | .
CCOC(=O)c1cc(C)n(Cc2cccc(OC)c2OC)c1C | -0.31 | 1.2 | i | 0 | . | 0.0065 | 0.0042 | 0.03 | 0.0068 | 0.017 | 0.011
S=c1[nH]nc(-c2ccc(Cl)cc2Cl)n1Cc1ccccc1 | 0.19 | 0.85 | i | 0 | 9* | 0.0059 | 0.039* | ? | 0.021* | 0.034* | 0.023*
O=C(c1ccc(O)cc1)c1ccc(C(=O)c2ccc(O)cc2)cc1 | 2.1 | -0.34 | i | 0 | 0.72 | 0.0081 | 0.0074 | 0.027 | 0.0069 | 0.019 | 0.0094
SMILES | ROMK primary | Dynein cargo inh | Autophagy HCS | DTT redox prof | Cl transport mod | KCC2 secondary | KCC2 bumet counter | KCC2 secondary2 | HEK293 Tl flux | KCC2 retest ouab | HEK counter2
Cc1ccc(/C=C2/NC(=O)N(c3ccccc3)C2=O)o1 | . | -0.04 | i | 2 | 0.044 | . | . | . | . | . | .
Cc1cccc(C)c1NC(=S)N=Nc1c(O)n(C)c2ccc(S(=O)(=O)N3CCOCC3)cc12 | -1.6 | -0.31 | i | 0 | 4.4* | 0.01 | 0.027* | 0.035 | 0.012* | 0.028 | 0.012*
Cc1nc2ccc(S(=O)(=O)N(C)CC(=O)Nc3ccccc3F)cc2s1 | 1 | -0.57 | i | 7 | 0.002 | . | . | . | . | . | .
O=C(c1cc(COc2ccc(F)cc2Cl)on1)N1CCC(c2ccncc2)CC1 | -1.3 | -0.44 | i | 0 | -6.3* | 0.008 | 0.0054 | 0.035 | 0.0036 | 0.014* | 0.011
CCCCC(CCC(=O)O)(C(=O)OCC)c1csc(Nc2ccc(C)cc2)n1 (stereo unspecified) | 1 | -0.082 | i | 0 | -4.1* | 0.0052 | 0.004 | 0.025* | 0.0056* | 0.013* | ?
CC12CCCCN1CCCc1c2[nH]c2ccccc12 (stereo unspecified) | 0.17 | -0.53 | i | 2 | 8.2* | ? | 0.0044 | 0.029 | 0.0077 | ? | 0.011
COc1ccc2c(c1)N(S(=O)(=O)c1ccccc1)CCC2=O | -0.1 | 0.061 | i | -1 | -0.0046 | . | . | . | . | . | .
Cc1nc(NCc2cccnc2)c2c3c(sc2n1)CC(C)CC3 (stereo unspecified) | 0.37 | -0.67 | i | -1 | 59* | 0.036* | 0.16* | 0.038* | 0.097* | 0.087* | 0.034*
COc1ccc(C(=O)Nc2nc3c(s2)Cc2cc(OC)ccc2-3)cc1 | . | 0.49 | i | 5 | -0.39 | . | . | . | . | . | .
O=C(O)/C(=C\c1cccc(F)c1)c1ccc(S(=O)(=O)N2CCCCC2)s1 | . | -0.61 | i | 0 | -5.6* | 0.0083 | 0.0064 | 0.032 | 0.0072 | 0.014* | 0.011
COc1cc(NC(=S)NC(=O)c2ccco2)ccc1NC(=O)C(C)C | -1.1 | -1.2 | i | 0 | 5.2* | 0.0099 | 0.012* | 0.031 | 0.012* | ? | 0.011
